Measured values as given in ChEMBL document CHEMBL1150397, “Towards the first inhibitors of trihydroxynaphthalene reductase from Curvularia lunata: synthesis of artificial substrate, homology modelling and initial screening” (Bioorg Med Chem, 2008).
The source made the active and inactive calls. The rule behind the calls is not given here.

tested on: Curvularia lunata; test: (§1) Inhibition of recombinant Curvularia lunata trihydroxynaphthalene reductase; details: not given
Procedure, shortened: (§2)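 GST-fusion 3HNR from C. lunata expressed in E. coli BL21-AI, bound on glutathione-Sepharose, thrombin-cleaved, purity checked by SDS-PAGE. Initial rates of DDBO oxidation with NADP+ reduction followed at 340 nm (NADPH absorbance), 25 °C. Conditions: 0.2 µM enzyme, 100 µM DDBO, 500 µM coenzyme, 100 mM phosphate pH 7.0, 1% final DMF. Compounds screened at 100 µM; IC50 determined over 5–200 µM where screening inhibition exceeded 35%.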

Activity	Structure (SMILES)
inactive	CC(=O)Nc1ccc(O)cc1
inactive	CC(C)Cc1ccc(C(C)C(=O)O)cc1 (configuration not stated)
inactive	CCOc1ccc(NC(C)=O)cc1
inactive	CC(C(=O)O)c1cccc(C(=O)c2ccccc2)c1 (configuration not stated)

same assay, conditions: concentration not given here

inhibition [%]	Structure (SMILES)
9	COc1ccc2cc([C@H](C)C(=O)O)ccc2c1
17	Cc1ccc(-c2cc(C(F)(F)F)nn2-c2ccc(S(N)(=O)=O)cc2)cc1

biological target: not listed separately; test: as §1; details: not given; procedure, shortened: as §2

IC50 [µM]	Structure (SMILES)
66	O=C1CC(=O)c2ccccc21
108	O=C(O)Cc1ccccc1Nc1c(Cl)cccc1Cl [DICLOFENAC SODIUM]

The remaining lines, values behind:

Structure (SMILES)	IC50 [µM]
CCc1cccc2c3c([nH]c12)C(CC)(CC(=O)O)OCC3 (configuration not stated) [ETODOLAC]	17
CCOC(=O)c1cc(=O)c2cc(C)ccc2o1	120
COc1ccc2cc(CCC(C)=O)ccc2c1 [NABUMETONE]	111
CCOC(=O)c1cc(=O)c2cc(C)cc([N+](=O)[O-])c2o1	167
